Data taken from ChEMBL document CHEMBL4823286, “Synthesis and evaluation of novel 2,4-diaminopyrimidines bearing a sulfoxide moiety as anaplastic lymphoma kinase (ALK) inhibition agents” (Bioorg Med Chem Lett, 2021).

Assays:
NCI-H2228 = assay: Antiproliferative activity against human NCI-H2228 cells assessed as inhibition of cell proliferation measured by CCK8 assay; assay type: functional, cell-based
How it was run: (§1)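 Cell proliferation inhibition; IC50 given as mean ± SD of three independent experiments.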

BaF3 = assay: Antiproliferative activity against mouse BaF3 cells overexpressing ALK assessed as inhibition of cell proliferation measured by CCK8 assay; assay type: functional, cell-based; how it was run: as §1

Structure (SMILES)	IC50 (NCI-H2228) [nM]	IC50 (BaF3) [nM]
CC[S+]([O-])c1ccccc1Nc1nc(Nc2ccc(N3CCN(C)CC3)cc2OC)ncc1Cl (stereo not drawn)	35.2	13.1
CC[S+]([O-])c1cc(F)ccc1Nc1nc(Nc2ccc(N3CCN(C(C)=O)CC3)cc2OC)ncc1Cl (stereo not drawn)	704	85.7
CCSc1ccccc1Nc1nc(Nc2ccc(N3CCN(C)CC3)cc2OC)ncc1Cl	981	78
CC[S+]([O-])c1cc(F)ccc1Nc1nc(Nc2ccc(N(C)C3CCN(C)CC3)cc2OC)ncc1Cl (stereo not drawn)	1440	82
